# Arrestin-AP2 inh – inhibitors of human beta-arrestin and AP2 interaction | FITC-arrestin peptide / GST-AP2 beads, flow cytometry; AP2 beta2 appendage carries R879A mutation | inhibition, % at 10 µM | hit rate 0.31% among 340,000 | AID 504490;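 active = inhibition above a set limit, near 3 SD of compounds lacking own fluorescence, cut at about 54% in these data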;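 also: plate controls were DMSO wells for no effect and 5 µM unlabelled arrestin peptide for full effect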
#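 System: GST-tagged AP2 beta2-adaptin appendage (R879A) on 4 µm glutathione beads / Reagent: FITC-arrestin peptide, 50 nM / Detection: HyperCyt-sampled flow cytometry, FL1 channel, ex 488/em 535 nm / Timing: 12 min plus 1 h, RT / Buffer or medium: PBS plus Tween 20 (0.05%) and BSA (0.1%)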
# NRP1-CendR mod – alters CendR peptide binding to human NRP-1. O14786. FAM-RPARPAR peptide binding to NRP-1, fluorescence polarization. inhibition, % at 25 µM. hit rate 0.85% among 360,000. AID 602438;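 active = inhibition or corrected inhibition above about 18%, plus a signal ratio from 0.5 to 1.5, limit read from the data, passing the limit was not always enough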
# m5-HT2A agonist – activates the mouse 5-HT2A serotonin receptor; hit rate 0.66% among 360,000; P35363; AID 624169; CHO-K1 mHTR2A beta-arrestin complementation, luminescence; percent of 30 µM serotonin response; activation, % at 7.6 µM;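 active = activation above a run cutoff, the mean activation of all tested compounds plus 3 SD, cut at about 14% in these data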;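 also: 0% = plate median of compound wells and 100% = 30 µM serotonin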
# PfM18AAP inh – blocks P. falciparum M18 aspartyl aminopeptidase; AID 1822; recombinant PfM18AAP, H-Glu-NHMec fluorogenic cleavage; hit rate 1.2% among 290,000; inhibition, % at 7.35 µM;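 active = inhibition above the campaign mean inhibition over all tested compounds plus 3 SD, cut at about 28% in these data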;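 also: 0% = plate median of test compound wells and 100% = 2 mM ZnCl2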
# Lipid droplet – modulators of hepatic lipid droplet formation. hit rate 0.4% among 240,000. inhibition, % at 6.5 µM. AML12 mouse hepatocytes, oleate lipid droplets, BODIPY imaging;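 active = lipid droplet intensity inhibited by at least 50%, with more than 500 cells counted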
#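 Assay system: AML12 mouse liver cells | Compound dosing: One dose, 6.5 µM compound | Read-out basis: Droplet intensity reduction, % inhibition | Measured by: Fluorescence imaging, 20x objective, two fields per well | Schedule: Overnight treatment with compound plus oleate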
# sPLA2-III inh – Inhibits HGIII-sPLA2 liposome hydrolysis, primary screen; Q9NZ20; QFRET BODIPY PC-A2 liposome hydrolysis, fluorescence; inhibition, % at 12.2 µM; hit rate 0.56% among 370,000; AID 743126;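 active = inhibition above mean plus 3 SD of compounds lying within the high and low control bounds, cut at about 19% in these data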;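 also: 0% = median of test compound wells and 100% = no enzyme DMSO wells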
# MOR ag counter – activates human mu opioid receptor in HTR2A counterscreen; shares compounds with m5-HT2A agonist; U2OS OPRM1 beta-arrestin PathHunter, luminescence; DMSO 0%, DAMGO 9.3 µM 100%; activation, % at 9.3 µM; hit rate 5.3% among 2,300; AID 624380;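 active = mean activation above the mean of DMSO-only wells plus 3 SD, cut at about 0.5% in these data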
# HTR2A ag conf – mouse HTR2A agonism confirmed; shares compounds with m5-HT2A agonist; CHO-K1 PathHunter beta-arrestin recruitment, luminescence; DMSO 0%, 30 µM serotonin 100%; activation, % at 7.6 µM; hit rate 19% among 2,300; AID 624381;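 active = mean activation across triplicates above the hit threshold derived in the original primary screen, cut at about 15% in these data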
# Active calls of the source: *; x = no result shown. This is a sample that favours compounds with a hit; in the whole collection about 3.3% have one here.
SMILES,Arrestin-AP2 inh,NRP1-CendR mod,m5-HT2A agonist,PfM18AAP inh,Lipid droplet,sPLA2-III inh,MOR ag counter,HTR2A ag conf
Cc1ccc(S(=O)(=O)N(CC(=O)NC2CCC(C)CC2)c2cc(C)cc(C)c2)cc1 (configuration not stated),x,x,x,x,x,0,x,x
CCOC(=O)CSc1nc2c(sc(=S)n2-c2ccccc2OC)c(=O)n1-c1ccccc1OC,10,4,10,-1,-32,-4,x,x
O=C1N2CCCc3cccc(c32)C12Nc1ccccc1S2 (configuration not stated),10,10,21*,16,1,-4,-1,-6
CN1CCN(S(=O)(=O)c2ccc(C(F)(F)F)cc2)C(c2ccccc2)C1 (configuration not stated),21,2,15*,x,x,5,0,-1
CCn1c(=O)n(CC)c2cc(N3CCCC3)c(NC(=O)c3ccccc3OC)cc21,3,-11,-2,20,-7,3,x,x
CCN(CC)C(=O)CC[C@H]1CC[C@]2(CCCN(Cc3nccn3C)C2)O1,x,x,x,x,x,1,x,x
COc1ccc2c(c1)/C(=C\c1cccc(/C=C3/C(=O)Nc4ccc(OC)cc43)n1)C(=O)N2,-1,10,2,x,x,-14,x,x
COc1ccc(CCNC(=O)c2cccc(S(=O)(=O)N3CCOCC3)c2)cc1OC,13,9,16*,x,x,10,0,-1
CC(C)(C)NC(=O)N1CCN(c2nc(-c3ccccc3)ns2)CC1,35,2,16*,-6,-14,-6,0,-2
Cc1ccc(C)c(-n2c(CNc3ccc(F)cc3)nnc2SCC(N)=O)c1,-53,2,18*,-10,x,0,-1,-4
NC(N)=NC(=O)Cc1c(Cl)cccc1Cl,23,-1,30*,3,-21,-1,-1,40*
CN(Cc1cccc(F)c1)C(=O)c1ccc2c(=O)n3c(nc2c1)CCC3,2,-7,1,2,4,-1,x,x
Cc1cc(O)cc(O)c1-c1onc(C(F)(F)F)c1-c1cscn1,1,11,-1,2,x,-37,x,x
CC1CCN(C2=C(NS(=O)(=O)c3ccccc3)C(=O)c3ccccc3C2=O)CC1,9,-4,6,3,35,3,x,x
COc1cc(NC(=O)CN2C(=O)C(c3ccccc3)=NC2(C)C)cc(OC)c1,5,1,28*,3,4,5,0,-4
COC(=O)c1cc2c(c3c4ccccc4n(S(=O)(=O)c4ccc(OC)cc4)c13)C(=O)N(Cc1ccco1)C2,x,x,x,x,x,5,x,x
O=C(NNC(=O)c1ccco1)c1cccc(Br)c1,5,23,15*,-1,-2,-2,0,0
O=C(NCCN1CCOCC1)Nc1ccccc1,-8,0,5,3,-3,10,x,x
Cc1ccc2nc(NC(=O)CSCC(=O)Nc3cc(C)on3)sc2c1,3,-4,19*,x,x,-4,-1,-1
OCC[C@H]1C[C@H](O)[C@@H](O)[C@@]2(Cc3ccccc3CO2)O1,31,6,17*,x,x,4,0,1
Cc1ccc(N(CC(=O)NC2CCCCC2)C(=O)Cn2nnc(-c3ccc(C)o3)n2)cc1,11,0,2,0,-20,-7,x,x
COc1ccc(CN2CCN(CC(O)Cn3c4ccccc4c4ccccc43)CC2)cc1 (configuration not stated),-4,-2,19*,8,15,-20,1.1*,8

# Screening results from PubChem BioAssay.
